Reference: ChEMBL document CHEMBL4732041, “Sulfonium-based liposome-encapsulated antibiotics deliver a synergistic antibacterial activity” (RSC Med Chem, 2021)
pIC50: −log10 of the molar value. In brackets after ≈: the same amount, converted by molar mass. Several values for one entry are separate records, joined by “and”; a condition that tells them apart may be missing. Identical values can stand only once. Activity calls are given as the source filed them. The calls are words filed in the database; no cut-off is given here.

Experiments:
Staphylococcus aureus [1] = test: Antibacterial activity against Staphylococcus aureus MTCC 96 incubated for 14 to 16 hrs by micro broth dilution method; type: functional; conditions: time 14-16 hrs
Procedure, shortened: (§1)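 Broth microdilution. E. coli and P. aeruginosa grown in LB, S. aureus in BHI, to mid-log phase at 37 °C with shaking. Cells washed and resuspended in PBS, then exposed to graded compound concentrations at 10^6 CFU/mL at 37 °C for 14–16 h. OD600 read. MIC is the lowest concentration with no visible growth or OD close to the bacteria-free control. Repeated thrice at the MIC.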

Staphylococcus aureus [2] = test: Antibacterial activity against methicillin resistant Staphylococcus aureus incubated for 14 to 16 hrs by micro broth dilution method; type: functional; conditions: time 14-16 hrs
Procedure, shortened: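 MRSA grown in BHI broth at 37 °C with shaking to mid-log phase, harvested, PBS-washed and resuspended in PBS; 10^6 CFU mL−1 incubated with serially varied compound concentrations at 37 °C for 14–16 h; OD600 read. MIC is the lowest concentration with no visible growth or OD near the bacteria-free control; repeated thrice.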

Escherichia coli [3] = test: Antibacterial activity against Escherichia coli MTCC 1687 incubated for 14 to 16 hrs by micro broth dilution method; type: functional; conditions: time 14-16 hrs; procedure, shortened: as §1
[4] = Solubility of compound in PBS at pH 7.4; type: physicochemical; conditions: buffer
Pseudomonas aeruginosa [5] = test: Antibacterial activity against Pseudomonas aeruginosa MTCC 2488 incubated for 14 to 16 hrs by micro broth dilution method; type: functional; conditions: time 14-16 hrs; procedure, shortened: as §1
Pseudomonas aeruginosa [6] = test: Antibacterial activity against Pseudomonas aeruginosa after 24 hrs by microdilution method; type: functional
HaCaT [7] = test: Cytotoxicity against human HaCaT cells after 24 hrs by MTT assay; type: cell-based
Staphylococcus aureus [8] = test: Synergistic antibacterial activity against Staphylococcus aureus assessed as amoxicillin MIC encapsulated by compound; type: functional
Procedure, shortened: (§2)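 Antibiotic-loaded liposomes (film hydrated with tetracycline or amoxicillin in PBS, freeze–thaw, vortexing, unloaded drug removed by centrifugation) tested by the same broth microdilution protocol: mid-log cells in PBS at 10^6 CFU/mL, 37 °C, 14–16 h, OD600.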

Escherichia coli [9] = test: Synergistic antibacterial activity against Escherichia coli assessed as amoxicillin MIC encapsulated by compound; type: functional; procedure, shortened: as §2
Staphylococcus aureus [10] = test: Synergistic antibacterial activity against Staphylococcus aureus assessed as tetracyclin MIC encapsulated by compound; type: functional; procedure, shortened: as §2
Escherichia coli [11] = test: Synergistic antibacterial activity against Escherichia coli assessed as tetracyclin MIC encapsulated by compound; type: functional; procedure, shortened: as §2
[12] = Hemolytic activity against human erythrocytes incubated for 1 hr by UV-vis spectroscopic method; type: ADME, cell-based, Erythrocyte
Procedure, shortened: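 Erythrocytes from fresh human blood spun at 1500 rpm for 10 min, PBS-washed, made to 5% haematocrit. Serial compound dilutions incubated with the cells for 1 h at 37 °C. Buffer served as negative control and 0.5% Triton X-100 as positive control. After centrifugation, supernatant absorbance read at 410 nm and % haemolysis computed against both controls.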

Escherichia coli [13] = test: Bactericidal activity against Escherichia coli MTCC 1687 incubated for 24 hrs by micro broth dilution method; type: functional
Pseudomonas aeruginosa [14] = test: Bactericidal activity against Pseudomonas aeruginosa MTCC 2488 incubated for 24 hrs by micro broth dilution method; type: functional
HaCaT [15] = test: Cytotoxicity against human HaCaT cells up to 100 uM after 24 hrs by MTT assay; type: cell-based
Staphylococcus aureus [16] = test: Bactericidal activity against methicillin resistant Staphylococcus aureus […] by micro broth dilution method; type: functional
Staphylococcus aureus [17] = test: Bactericidal activity against Staphylococcus aureus MTCC 96 […] by micro broth dilution method; type: functional
[18] = Therapeutic index, ratio of IC50 for human HaCaT to MIC for Staphylococcus aureus; type: toxicity; conditions: HaCaT cells
[19] = Drug release in PBS at pH 7.4 assessed as tetracyclin release incubated for 60 hours by fluorometric method; conditions: buffer, pH 7.4, 60 h
[20] = Therapeutic index, ratio of IC50 for human HaCaT to MIC for Escherichia coli; type: toxicity; conditions: HaCaT cells, read-out: TI
Escherichia coli [21] = test: Bactericidal activity against Escherichia coli MTCC 1687 assessed as fragmented cell morphology incubated for 5 hrs by FESEM analysis; type: functional, organism-based
Procedure, shortened: (§3)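 S. aureus MTCC 96 and E. coli MTCC 1687 harvested by centrifugation (5000 rpm, 5 min) and washed. Exposed to compound for 5 h alongside untreated control. Cells washed with water, drop-cast on foil, air-dried, mounted on carbon tape, gold double-coated, and imaged by FESEM.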

Cell membrane [22] = test: Induction of membrane depolarization in Staphylococcus aureus MTCC 96 assessed as increase in fluorescence intensity at 0 to 4 uM by DiSC3-5 dye based fluorescence assay; type: subcellular; conditions: dose 0-4 µM
Procedure, shortened: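 Mid-log S. aureus MTCC 96 resuspended in 10 mM HEPES with 50 mM glucose and loaded with 0.4 μM (final) DiSC3(5) for 1 h. KCl added to 100 mM, 10 min wait, then compound at 0, 2 or 4 μM or 30 μM valinomycin as positive control. Fluorescence recorded at excitation 620 nm, emission 650 nm.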

[23] = Aggregation property of compound assessed as spherical aggregates size by dynamic light scattering analysis; type: physicochemical
Procedure, shortened: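 Chloroform stock dried to a film by rotary evaporation, hydrated overnight at 50 °C in PBS (137 mM NaCl, 2.7 mM KCl, 8 mM Na2HPO4, 2 mM KH2PO4, pH 7.4), then vortexed and intermittently sonicated to unilamellar vesicles. Hydrodynamic diameter and zeta potential measured by DLS at 25 °C in buffers of different pH.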

Cell membrane [24] = test: Disruption of bacterial cell membrane in Staphylococcus aureus MTCC 96 assessed as increase in PI uptake by measuring increase in fluorescence intensity by PI dye based spectrofluorometric analysis; type: subcellular; conditions: time 1-3 hrs, TDE = time-dependent effect
Procedure, shortened: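 S. aureus MTCC 96 grown overnight and diluted in medium to 10^6 CFU/mL. Compound added, then incubated at 37 °C, 180 rpm. Samples taken at 1, 2 and 3 h, washed in PBS, stained with 30 μM PI for 30 min, washed again. Fluorescence read at excitation 535 nm, emission 617 nm.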

Staphylococcus aureus [25] = test: Bactericidal activity against Staphylococcus aureus MTCC 96 assessed as fragmented cell morphology incubated for 5 hrs by FESEM analysis; type: functional, organism-based; procedure, shortened: as §3
[26] = Aggregation property of the compound in aqueous medium assessed as formation of spherical aggregates by FE-TEM analysis; type: physicochemical; conditions: buffer
Procedure, shortened: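 Lipid aggregates prepared in PBS pH 7.4 by film hydration, not extruded, then diluted to half concentration. Applied to carbon-coated copper grid for 1 min, uranyl acetate stain, excess wicked off. Grid dried overnight at 30 °C and imaged by TEM at 200 kV.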

[27] = Drug release in PBS at pH 7.4 assessed as amoxicillin release incubated for 60 hours by fluorometric method; conditions: buffer, pH 7.4, 60 h
Staphylococcus aureus [28] = test: Bactericidal activity against Staphylococcus aureus assessed as membrane damage incubated for 5 hrs by cFDA-SE dye based fluorescence microscopic analysis; type: functional, organism-based
Procedure, shortened: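 S. aureus cultured and harvested, then exposed to compound (buffer-only control) for 5 h. Cells washed and diluted to 10^6 CFU/mL, stained separately with 30 μM PI or 10 μM cFDA-SE for 30 min, and viewed by fluorescence microscopy.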

Staphylococcus aureus [29] = test: Antibiofilm activity against Staphylococcus aureus MTCC 96 assessed as inhibition of biofilm formation incubated for overnight by crystal violet staining assay; type: functional, organism-based; conditions: dose 6.25-100 µM
Procedure, shortened: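 S. aureus MTCC 96 grown and exposed to compound as in the MIC assay, then incubated overnight. Planktonic cells removed, wells rinsed with PBS and air-dried. Stained with 1% (v/v) crystal violet for 20 min, dried, dye taken up in 95% ethanol, and absorbance read at 590 nm.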

Structure (SMILES) | MIC (Staphylococcus aureus [1]) | MIC (Staphylococcus aureus [2]) | MIC (Escherichia coli [3]) | MIC (Pseudomonas aeruginosa [5]) | MIC (Pseudomonas aeruginosa [6]) | also measured
CC[S+](C)Cc1cc(C[n+]2ccccc2)cc(C[S+](C)CC)c1.F[B-](F)(F)F.F[B-](F)(F)F.F[B-](F)(F)F (stereo unspecified) | > 100 µM | > 100 µM | > 100 µM | > 100 µM |  | solubility [4]: Soluble
CCCCCCCCCCCCC[N+](C)(C)Cc1ccccc1.[Cl-] [BENZALKONIUM CHLORIDE] |  |  |  |  | 32 µg/mL | 
Oc1cc(Cl)ccc1Oc1ccc(Cl)cc1Cl [TRICLOSAN] |  |  |  |  | > 512 µg/mL | 
N=C(NCCCCCCNC(=N)NC(=N)Nc1ccc(Cl)cc1)NC(=N)Nc1ccc(Cl)cc1.O=C(O)[C@H](O)[C@@H](O)[C@H](O)[C@H](O)CO |  |  |  |  | 15.6 µg/mL and 30.9 µM | 
CCCCCCCCCCCCSCc1cc(CSCCCCCCCCCCCC)cc(C[n+]2ccccc2)c1 | > 100 µM | > 100 µM | > 100 µM | > 100 µM |  | 
CCCCCCCCCCCCSCc1cc(CSCCCCCCCCCCCC)cc(Cn2cc(CS(=O)(=O)O)nn2)c1 | > 100 µM | > 100 µM | > 100 µM | > 100 µM |  | 
CC1(C)S[C@@H]2[C@H](NC(=O)[C@H](N)c3ccc(O)cc3)C(=O)N2[C@H]1C(=O)O [AMOXICILLIN] | 6.8 µM (≈ 2.48 µg/mL) | > 50 µM | 11 µM (≈ 4.02 µg/mL) | 4.3 µM (≈ 1.57 µg/mL) |  | pIC50 (HaCaT [7]): 4.53; MIC (Staphylococcus aureus [8]): 1.2 µM; MIC (Escherichia coli [9]): 1.7 µM
CN(C)[C@@H]1C(O)=C(C(N)=O)C(=O)[C@@]2(O)C(O)=C3C(=O)c4c(O)cccc4[C@@](C)(O)[C@H]3C[C@@H]12 [TETRACYCLINE] | 4.2 µM (≈ 1.87 µg/mL) | > 100 µM | 8.5 µM (≈ 3.78 µg/mL) | 14 µM (≈ 6.22 µg/mL) |  | MIC (Staphylococcus aureus [10]): 0.7 µM; MIC (Escherichia coli [11]): 2 µM; pIC50 (HaCaT [7]): 5.10
CCCCCCCCCCCC[S+](C)Cc1cc(Cn2cc(CS(=O)(=O)O)nn2)cc(C[S+](C)CCCCCCCCCCCC)c1.F[B-](F)(F)F.F[B-](F)(F)F (stereo unspecified) | 10 µM | 25 µM | 12 µM | 25 µM |  | HC50 at 1 h [12]: 35 µM; MBC (Escherichia coli [13]): 20 µM; MBC (Pseudomonas aeruginosa [14]): 50 µM; Activity (HaCaT [15]): Non-Toxic; MBC (Staphylococcus aureus [16]): > 100 µM; MBC (Staphylococcus aureus [17]): 12.5 µM
CCCCCCCCCCCCSCc1cc(CN=[N+]=[N-])cc(CSCCCCCCCCCCCC)c1 | > 100 µM | > 100 µM | > 100 µM | > 100 µM |  | 
CCSCc1cc(CSCC)cc(C[n+]2ccccc2)c1 | > 100 µM | > 100 µM | > 100 µM | > 100 µM |  | 
CCCCCCCCCCCC[S+](C)Cc1cc(C[n+]2ccccc2)cc(C[S+](C)CCCCCCCCCCCC)c1.F[B-](F)(F)F.F[B-](F)(F)F.F[B-](F)(F)F (stereo unspecified) | 6.3 µM | 6.3 µM | 7.5 µM | 12 µM |  | HC50 at 1 h [12]: 29 µM; MBC (Escherichia coli [13]): 10 µM; selectivity ratio [18]: 4.3; Activity [19]: 40%; MBC (Pseudomonas aeruginosa [14]): 24 µM; selectivity ratio [20]: 3.6; pIC50 (HaCaT [7]): 4.57; Activity (Escherichia coli [21]): Active; Activity (Cell membrane [22]): Active; Activity [23]: 270 nm; MBC (Staphylococcus aureus [16]): 12.5 µM; MBC (Staphylococcus aureus [17]): 12.5 µM; Activity (Cell membrane [24]): Tde; Activity (Staphylococcus aureus [25]): Active; Activity [26]: Active; Activity [27]: 60%; Activity (Staphylococcus aureus [28]): Active; Activity (Staphylococcus aureus [29]): Dose-dependent effect
CCCCCCCCN=c1ccn(CCCCCCCCCCn2ccc(=NCCCCCCCC)cc2)cc1.Cl.Cl [OCTENIDINE HYDROCHLORIDE] |  |  |  |  | 6.25 µM and 3.9 µg/mL | 
